Test results reported in article PMC5305809 (ACS chemical biology, 2016).

How the values were obtained:
[1] = system: MDA-MB 231 cells; assay: Global fatty acylation by metabolic labeling; type: cell-based
Summary of the method: (§1)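 Cells grown in DMEM with 10% FBS at 37 °C, 5% CO2. They were pretreated with test compound or DMSO, then cultured with Alk12, an alkyne myristic acid analogue, for metabolic labeling. Labeled proteins were clicked to BODIPY-azide and precipitated. Cysteine acylation was removed with 0.5 M hydroxylamine pH 8.0 at 95 °C for 7 min. Read-out was in-gel fluorescence after SDS-PAGE.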

[2] = system: Jurkat cells; assay: Western blot for global protein lysine acetylation; type: cell-based; settings: Jurkat cells treated with 25 μM HDAC inhibitor
Summary of the method: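 Jurkat cells in RPMI 1640 with 10% FBS, exposed to test compound (25 μM) for 15 hrs. Cells lysed in 4% SDS buffer with protease inhibitor cocktail and nuclease, protein quantified by BCA.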

[3] = system: HeLa cells; assay: Global fatty acylation by metabolic labeling; type: cell-based
Summary of the method: as §1

[4] = system: Jurkat cells; assay: Global fatty acylation by metabolic labeling; type: cell-based; settings: 25 μM inhibitor, 15 hrs
[5] = system: HEK-293T cells; assay: Global fatty acylation by metabolic labeling; type: cell-based, human
Summary of the method: as §1

[6] = target: T1, HDAC8 (Homo sapiens, UniProt Q9BY41); assay: HDAC8 kinetics assay on H3K9 acyl peptides; type: biochemical; settings: for kcat/Km: from slope of linear plot where kcat ND
T1 sequence (Q9BY41 1-377): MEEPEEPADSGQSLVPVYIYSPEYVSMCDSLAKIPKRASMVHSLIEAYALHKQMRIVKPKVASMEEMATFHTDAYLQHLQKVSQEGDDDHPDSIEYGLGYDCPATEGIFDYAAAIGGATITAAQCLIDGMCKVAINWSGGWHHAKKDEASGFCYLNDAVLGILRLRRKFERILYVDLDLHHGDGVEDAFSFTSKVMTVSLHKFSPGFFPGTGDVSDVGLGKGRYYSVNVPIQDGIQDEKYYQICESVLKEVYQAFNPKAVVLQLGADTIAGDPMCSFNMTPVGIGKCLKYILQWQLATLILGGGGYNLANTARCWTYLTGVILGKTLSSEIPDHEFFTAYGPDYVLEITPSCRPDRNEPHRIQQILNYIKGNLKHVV

[7] = recombinant HDAC8 from E. coli, 1 μM, 37 °C, 1 hr, pH 8, duplicate, ± S.D., SD
[8] = recombinant HDAC8 from E. coli, 1 μM, 37 °C, 1 hr, pH 8, duplicate, ± S.D.
[9] = recombinant HDAC8 from Sf9 insect cells

Compound | global lysine acetylation level (Western blot) [2] | global protein lysine fatty acylation vs control (Alk12 labeling) [4] | Km [6, 7] [µM] | kcat [6, 7] [S^−1] | Km [6, 8] [µM] | other results
COc1ccc(Cn2ccc3ccc(C(=O)NO)cc32)cc1 [PCI-34051] | did not noticeably increase protein lysine acetylation | exhibited enhanced global protein lysine fatty acylation |  |  |  | fatty acylation vs DMSO control (Alk12 labeling) [1]: slightly increased fatty acylation; fatty acylation vs DMSO control (Alk12 labeling) [3]: slightly increased fatty acylation; fatty acylation vs DMSO control (Alk12 labeling) [5]: slightly increased fatty acylation
KQTARKSTGGWW [Dodecanoyl H3K9] |  |  | 69.5 ± 10.1 | 0.0123 ± 0.0013 |  | 
O=C(CCCCCCC(=O)Nc1ccccc1)NO [SAHA] | predominantly increased the acetylation of protein bands around 55 kDa | much lower than the control |  |  |  | 
KQTARKSTGGWW [Butyryl H3K9] |  |  |  |  | > 200 | 
Nc1ccccc1NC(=O)c1ccc(CNc2nccc(-c3cccnc3)n2)cc1 [Mocetinostat] | did not noticeably increase protein lysine acetylation | only PCI-34051-treated Jurkat cells exhibited enhanced global protein lysine fatty acylation |  |  |  | 
KQTARKSTGGWW [Octanoyl H3K9] |  |  | 146 ± 10.3 | 0.0202 ± 0.0005 |  | 
KQTARKSTGGWW [Palmitoyl H3K9] |  |  | 18.3 ± 7.4 | 0.0005 ± 0.00007 |  | 
KQTARKSTGGWW [Acetyl H3K9] |  |  |  |  | > 600 | Km [6, 9]: > 300 µM; kcat/Km [6, 9]: 480.8 ^b S^−1.M^−1
Cc1[nH]c2ccccc2c1CCNCc1ccc(/C=C/C(=O)NO)cc1 [Panobinostat] | predominantly increased the acetylation of protein bands around 55 kDa | much lower than the control |  |  |  | 
KQTARKSTGGWW [Myristoyl H3K9] |  |  | 15.8 ± 5.1 | 0.0019 ± 0.0003 | ~16 | demyristoylation catalytic efficiency relative to deacetylation ([6]; HDAC8 purified from Sf9 insect cells, myristoyl- vs acetyl-H3K9): > 2 times; Km [6, 9]: 60.5 µM; kcat [6, 9]: 0.0755 ^b S^−1; kcat/Km [6, 9]: 1,246 ^b S^−1.M^−1
